The results in this text go back to ChEMBL document CHEMBL3763110, “A potent and selective inhibitor targeting human and murine 12/15-LOX” (Bioorg Med Chem, 2016).

The term IC50 denotes the concentration needed to halve the response being measured.

Experiment [1] has as its target T1, Polyunsaturated fatty acid lipoxygenase ALOX15 (Homo sapiens, UniProt P16050).
T1 sequence (P16050 whole entry): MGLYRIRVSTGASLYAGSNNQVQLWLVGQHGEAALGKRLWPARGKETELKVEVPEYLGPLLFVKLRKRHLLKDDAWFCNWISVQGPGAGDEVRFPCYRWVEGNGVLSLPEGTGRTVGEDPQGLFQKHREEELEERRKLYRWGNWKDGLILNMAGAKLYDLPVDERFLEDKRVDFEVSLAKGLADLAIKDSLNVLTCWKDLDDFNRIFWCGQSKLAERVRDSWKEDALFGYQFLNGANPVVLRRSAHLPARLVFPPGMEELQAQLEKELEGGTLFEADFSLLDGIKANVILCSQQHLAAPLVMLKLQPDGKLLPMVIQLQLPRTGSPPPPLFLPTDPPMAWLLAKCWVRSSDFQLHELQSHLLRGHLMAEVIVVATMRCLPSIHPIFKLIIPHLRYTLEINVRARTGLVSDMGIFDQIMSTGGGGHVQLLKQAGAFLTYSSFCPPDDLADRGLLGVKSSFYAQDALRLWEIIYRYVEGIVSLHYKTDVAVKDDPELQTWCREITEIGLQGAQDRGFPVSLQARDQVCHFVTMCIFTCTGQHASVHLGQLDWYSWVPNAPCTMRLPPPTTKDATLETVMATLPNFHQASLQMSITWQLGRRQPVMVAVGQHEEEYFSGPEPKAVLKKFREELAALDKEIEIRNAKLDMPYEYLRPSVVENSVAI
In words: Inhibition of N-terminal His6-tagged human 12/15-LOX using arachidonic acid as substrate by UV-visible spectrophotometric analysis.

Experiment [2] has as its target T2, Polyunsaturated fatty acid lipoxygenase ALOX15 (Mus musculus) (UniProt P39654).
T2 sequence (whole entry): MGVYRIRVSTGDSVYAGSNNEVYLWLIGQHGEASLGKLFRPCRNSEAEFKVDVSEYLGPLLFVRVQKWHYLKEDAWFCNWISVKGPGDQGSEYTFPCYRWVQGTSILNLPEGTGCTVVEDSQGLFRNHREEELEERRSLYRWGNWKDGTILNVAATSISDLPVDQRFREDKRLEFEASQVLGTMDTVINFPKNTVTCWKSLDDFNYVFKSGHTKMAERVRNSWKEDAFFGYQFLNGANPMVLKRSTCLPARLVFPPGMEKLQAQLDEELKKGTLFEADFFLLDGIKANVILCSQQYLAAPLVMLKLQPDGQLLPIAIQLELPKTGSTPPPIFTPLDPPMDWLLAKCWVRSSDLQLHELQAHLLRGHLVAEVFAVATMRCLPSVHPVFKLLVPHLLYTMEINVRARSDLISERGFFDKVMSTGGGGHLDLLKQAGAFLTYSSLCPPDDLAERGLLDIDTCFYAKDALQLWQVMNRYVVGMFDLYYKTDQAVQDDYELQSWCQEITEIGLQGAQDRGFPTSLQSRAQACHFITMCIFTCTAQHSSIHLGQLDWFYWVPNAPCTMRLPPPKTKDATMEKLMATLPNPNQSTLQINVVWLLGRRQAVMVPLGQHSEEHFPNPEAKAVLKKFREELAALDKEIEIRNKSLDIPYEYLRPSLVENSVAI
In words: Inhibition of glutamate-induced 12/15-LOX-dependent cell death in mouse HT22 cells assessed as increase in cell survival at 5 uM by LDH release assay. The note with it: HT-22. The format is cell-based. Put shortly:
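Mouse HT-22 neuronal cells grown in DMEM with 10% FBS and penicillin/streptomycin. Seeded at 1 × 10^4 cells/well and treated 18h later at ~50–70% confluence. Medium was replaced and 5 mM glutamate added with compound at 5, 10 or 20 μM, or DMSO control (max 0.1% final). LDH measured separately in cell extracts and media; % LDH released to medium calculated after background subtraction.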

For experiment [3], the target named is T3, Polyunsaturated fatty acid lipoxygenase ALOX15 (Homo sapiens) (UniProt P16050).
T3 sequence (whole entry): T1 sequence (P16050 whole entry)

The target in experiment [4] is T3, Polyunsaturated fatty acid lipoxygenase ALOX15 (Homo sapiens). This is another data set of the same source.
The target of experiment [5] is T4, Polyunsaturated fatty acid lipoxygenase ALOX15B (Homo sapiens, UniProt O15296).
T4 sequence (O15296 whole entry): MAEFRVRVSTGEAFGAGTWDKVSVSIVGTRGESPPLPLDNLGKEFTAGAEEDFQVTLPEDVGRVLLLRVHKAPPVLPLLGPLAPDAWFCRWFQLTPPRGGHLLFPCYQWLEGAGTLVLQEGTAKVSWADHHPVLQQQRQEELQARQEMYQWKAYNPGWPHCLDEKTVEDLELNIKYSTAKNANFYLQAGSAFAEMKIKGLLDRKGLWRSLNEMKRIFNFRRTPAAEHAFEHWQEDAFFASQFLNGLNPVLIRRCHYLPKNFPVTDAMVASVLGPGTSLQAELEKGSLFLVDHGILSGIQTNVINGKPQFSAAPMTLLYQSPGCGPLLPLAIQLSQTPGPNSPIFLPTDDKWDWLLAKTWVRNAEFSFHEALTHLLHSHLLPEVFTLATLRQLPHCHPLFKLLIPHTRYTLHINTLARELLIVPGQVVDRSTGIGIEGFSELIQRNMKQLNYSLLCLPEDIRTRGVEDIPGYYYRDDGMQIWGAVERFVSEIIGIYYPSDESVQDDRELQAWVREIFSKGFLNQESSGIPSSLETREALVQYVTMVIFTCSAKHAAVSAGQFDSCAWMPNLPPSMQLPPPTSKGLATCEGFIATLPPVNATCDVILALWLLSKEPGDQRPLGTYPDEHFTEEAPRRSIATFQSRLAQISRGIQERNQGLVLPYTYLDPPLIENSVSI
The experiment in a line: Inhibition of N-terminal His6-tagged human 15-LOX-2 using arachidonic acid as substrate by UV-visible spectrophotometric analysis.

Experiment [6] has as its target T5, Prostaglandin G/H synthase 2 (Homo sapiens, UniProt P35354).
T5 sequence (P35354 whole entry): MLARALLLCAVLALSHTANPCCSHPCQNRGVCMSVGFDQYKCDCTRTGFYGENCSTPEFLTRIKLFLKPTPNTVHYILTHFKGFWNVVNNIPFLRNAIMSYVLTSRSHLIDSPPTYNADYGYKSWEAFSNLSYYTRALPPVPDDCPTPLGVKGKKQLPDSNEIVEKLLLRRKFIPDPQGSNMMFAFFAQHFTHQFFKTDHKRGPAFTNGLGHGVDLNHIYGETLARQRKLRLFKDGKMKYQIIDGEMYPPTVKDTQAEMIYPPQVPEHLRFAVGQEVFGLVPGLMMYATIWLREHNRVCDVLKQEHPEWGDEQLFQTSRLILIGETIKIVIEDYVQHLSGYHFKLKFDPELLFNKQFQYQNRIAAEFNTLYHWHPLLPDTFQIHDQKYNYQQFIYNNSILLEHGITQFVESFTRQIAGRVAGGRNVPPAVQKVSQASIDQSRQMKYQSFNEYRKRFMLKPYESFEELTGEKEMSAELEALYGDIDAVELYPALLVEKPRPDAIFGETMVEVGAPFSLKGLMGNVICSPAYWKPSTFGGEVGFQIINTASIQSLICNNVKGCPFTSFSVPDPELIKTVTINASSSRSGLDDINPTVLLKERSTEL
In words: Inhibition of human COX-2 by UV-visible spectrophotometric analysis.

The target of experiment [7] is T6, Polyunsaturated fatty acid 5-lipoxygenase (Homo sapiens, UniProt P09917).
T6 sequence (P09917 whole entry): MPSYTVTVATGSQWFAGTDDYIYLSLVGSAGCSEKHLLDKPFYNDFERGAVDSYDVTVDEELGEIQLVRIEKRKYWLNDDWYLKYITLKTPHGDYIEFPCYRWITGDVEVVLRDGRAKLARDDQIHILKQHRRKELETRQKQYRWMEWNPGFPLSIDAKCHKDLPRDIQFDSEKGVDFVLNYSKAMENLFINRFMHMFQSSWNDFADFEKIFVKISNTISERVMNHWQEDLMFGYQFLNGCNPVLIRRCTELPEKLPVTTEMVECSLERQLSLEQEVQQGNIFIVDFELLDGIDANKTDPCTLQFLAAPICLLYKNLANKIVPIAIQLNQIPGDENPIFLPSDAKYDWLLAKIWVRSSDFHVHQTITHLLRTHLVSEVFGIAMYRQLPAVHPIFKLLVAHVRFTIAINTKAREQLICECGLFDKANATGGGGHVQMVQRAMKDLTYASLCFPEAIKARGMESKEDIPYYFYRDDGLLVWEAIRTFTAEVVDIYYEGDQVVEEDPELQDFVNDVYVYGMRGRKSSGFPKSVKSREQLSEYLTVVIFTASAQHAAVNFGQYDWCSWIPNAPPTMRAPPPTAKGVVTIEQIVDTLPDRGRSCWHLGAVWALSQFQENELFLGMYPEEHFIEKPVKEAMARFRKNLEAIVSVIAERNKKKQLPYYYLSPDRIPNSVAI
The experiment in a line: Inhibition of human 5-LOX using arachidonic acid as substrate by UV-visible spectrophotometric analysis.

In experiment [8] the target is T7, Polyunsaturated fatty acid lipoxygenase ALOX12 (Homo sapiens, UniProt P18054).
T7 sequence (P18054 whole entry): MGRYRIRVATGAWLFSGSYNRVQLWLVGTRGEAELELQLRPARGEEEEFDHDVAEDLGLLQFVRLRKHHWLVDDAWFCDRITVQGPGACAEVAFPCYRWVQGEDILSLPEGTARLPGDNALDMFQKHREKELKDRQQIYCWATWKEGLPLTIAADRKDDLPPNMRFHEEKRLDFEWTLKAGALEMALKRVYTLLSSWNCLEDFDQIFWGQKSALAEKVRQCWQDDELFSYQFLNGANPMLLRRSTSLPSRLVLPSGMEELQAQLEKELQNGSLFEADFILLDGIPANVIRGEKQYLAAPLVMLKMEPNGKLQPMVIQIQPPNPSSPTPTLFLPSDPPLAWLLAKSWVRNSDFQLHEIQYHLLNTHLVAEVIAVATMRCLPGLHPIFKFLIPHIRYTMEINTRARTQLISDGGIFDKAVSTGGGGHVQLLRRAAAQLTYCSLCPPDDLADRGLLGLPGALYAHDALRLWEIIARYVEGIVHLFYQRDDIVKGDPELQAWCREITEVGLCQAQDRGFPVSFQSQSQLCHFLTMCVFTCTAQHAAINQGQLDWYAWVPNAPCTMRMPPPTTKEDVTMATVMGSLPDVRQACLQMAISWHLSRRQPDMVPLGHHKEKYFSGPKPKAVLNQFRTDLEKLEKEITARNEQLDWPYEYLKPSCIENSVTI
In words: Inhibition of N-terminal His6-tagged human 12-LOX using arachidonic acid as substrate by UV-visible spectrophotometric analysis.

In the case of `Cc1ccc(O)c(-c2cc(-c3cccc(F)c3)[nH]n2)c1`, in experiment [1], the IC50 worked out at 10 µM. Moreover, the Survival in experiment [2] turned out to be 49%.

In turn, `Cc1ccc(O)c(-c2cc(C(=O)NCc3ccccc3)[nH]n2)c1` had an IC50 in experiment [1] above 50 µM.

The molecule `Oc1ccc(Cl)cc1-c1cc(-c2ccccc2Cl)[nH]n1` registered an IC50 in experiment [1] above 50 µM.

In the case of `Oc1ccc(Br)cc1-c1cc(-c2ccccc2Cl)[nH]n1`, in experiment [1], the IC50 was above 50 µM.

In the case of `Cc1ccc(-c2cc(-c3ccc(C)cc3O)[nH]n2)cc1`, in experiment [1], the IC50 is above 50 µM.

The molecule `COc1ccc(-c2cc(-c3cc(OC)ccc3O)[nH]n2)cc1` registered an IC50 in experiment [1] of 6 µM. Also, the Survival in experiment [2] was found to be 96%.

The molecule `Oc1ccccc1-c1cc(-c2ccccc2Cl)[nH]n1` gave an IC50 in experiment [1] of 4 µM.

The molecule `Oc1ccc(Br)cc1-c1cc(-c2ccccc2)[nH]n1` registered an IC50 in experiment [1] above 50 µM.

As for `COc1ccc(-c2cc(-c3ccccc3O)[nH]n2)cc1`, the IC50 in experiment [1] was 10 µM. Besides, the Survival in experiment [2] is 7%.

On to `Oc1ccccc1-c1cc(-c2ccco2)[nH]n1`, for which the IC50 in experiment [1] amounted to 7 µM. Further, the Survival in experiment [2] came to 34%.

On to `COc1ccc(O)c(-c2cc(-c3ccccc3Cl)n[nH]2)c1`, for which the IC50 in experiment [1] came to 6.6 µM.

Take `COc1ccc(O)c(-c2cc(-c3ccccc3Cl)[nH]n2)c1`: the Survival in experiment [2] came out at 83%.

As for `Cc1ccccc1-c1cc(-c2ccccc2O)[nH]n1`, the Survival in experiment [2] was found to be 76%.

In experiment [1], `COc1ccc(C(=O)c2c[nH]nc2-c2cc(C)ccc2O)cc1` showed an IC50 above 50 µM.

`Oc1ccccc1-c1cc[nH]n1` had an IC50 in experiment [1] above 50 µM.

`c1ccc(-c2cc(-c3ccccc3)[nH]n2)cc1` showed an IC50 in experiment [1] above 50 µM.

The molecule `Cc1ccccc1-c1cc(-c2ccccc2O)n[nH]1` gave an IC50 in experiment [1] of 7 µM.

Regarding `COc1ccc(O)c(-c2cc(-c3cccc(Br)c3)[nH]n2)c1`, the IC50 in experiment [1] came out at 7 µM. The Survival in experiment [2] was 70%.

The molecule `COc1ccc(-c2cc(-c3ccc(C)cc3)[nH]n2)c(O)c1` gave an IC50 in experiment [1] above 50 µM.

Consider `Cc1ccc(-c2cc(-c3ccccc3C)[nH]n2)c(O)c1`, for which the IC50 in experiment [1] was determined as 10 µM. The Survival in experiment [2] worked out at 71%.

Turning to `Cc1ccc(O)c(-c2cc(-c3ccccc3C)[nH]n2)c1`, in experiment [3], the Kiuc was found to be 6 µM. In experiment [4], this molecule showed a Kic of 1 µM. Also, the IC50 in experiment [1] is 3.4 µM; in experiment [5] it was above 50 µM; in experiment [6] it was above 100 µM; in experiment [7], above 100 µM; in experiment [8], above 50 µM. Moreover, in experiment [2], the Survival was found to be 20%.

Molecule `COc1ccc(O)c(-c2cc(-c3ccc(F)cc3)[nH]n2)c1` yielded an IC50 in experiment [1] of 11 µM. For the same molecule, the Survival in experiment [2] was found to be 78%.

The molecule `Cc1ccc(O)c(-c2cc(-c3cccc(Br)c3)[nH]n2)c1` had an IC50 in experiment [1] of 9.1 µM. Moreover, the Survival in experiment [2] is 18%.
